Laboratory results from ChEMBL document CHEMBL1781892, “Microwave assisted synthesis and structure-activity relationship of 4-hydroxy-N'-[1-phenylethylidene]-2H/2-methyl-1,2-benzothiazine-3-carbohydrazide 1,1-dioxides as anti-microbial agents” (2011).

Assays:
[1] = tested on: Aspergillus fumigatus; assay: Antifungal activity against Aspergillus fumigatus using 1 x 10^5 spore/100 uL assessed as 99.5% fungal killing of original inoculum after 72 hrs by microdilution method; type: functional
[2] = tested on: Curvularia australiensis; assay: Antifungal activity against Drechslera australiensis using 1 x 10^5 spore/100 uL after 72 hrs by microdilution method; type: functional
[3] = tested on: Bacillus subtilis; assay: Antibacterial activity against Bacillus subtilis using 1 x 10^4 CFU/ml inoculum after 24 hrs by microdilution method; type: functional
[4] = tested on: Bacillus thuringiensis; assay: Antibacterial activity against Bacillus thuringiensis using 1 x 10^4 CFU/ml inoculum after 24 hrs by microdilution method; type: functional
[5] = Antifungal activity against Trichoderma reesei using 1 x 10^5 spore/100 uL assessed as 99.5% fungal killing of original inoculum after 72 hrs by microdilution method; type: functional
[6] = tested on: Aspergillus niger; assay: Antifungal activity against Aspergillus niger using 1 x 10^5 spore/100 uL assessed as 99.5% fungal killing of original inoculum after 72 hrs by microdilution method; type: functional
[7] = Antifungal activity against Trichoderma reesei using 1 x 10^5 spore/100 uL after 72 hrs by microdilution method; type: functional
In short: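 Spores washed from malt agar cultures with sterile 0.85% saline plus 0.1% Tween 80, adjusted to about 1.0×10^5 per 100 µl well. Compounds from a 1 mg/ml DMSO stock were serially diluted in malt broth with inoculum in 96-well plates and incubated 72 h at 28 °C. MIC is the lowest concentration with no visible growth under a binocular microscope. DMSO served as negative control.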

[8] = tested on: Trichoderma viride; assay: Antifungal activity against Trichoderma viride using 1 x 10^5 spore/100 uL assessed as 99.5% fungal killing of original inoculum after 72 hrs by microdilution method; type: functional
[9] = tested on: Aspergillus flavus; assay: Antifungal activity against Aspergillus flavus using 1 x 10^5 spore/100 uL assessed as 99.5% fungal killing of original inoculum after 72 hrs by microdilution method; type: functional
[10] = tested on: Staphylococcus aureus; assay: Antibacterial activity against Staphylococcus aureus using 1 x 10^4 CFU/ml inoculum after 24 hrs by microdilution method; type: functional
[11] = tested on: Aspergillus fumigatus; assay: Antifungal activity against Aspergillus fumigatus using 1 x 10^5 spore/100 uL after 72 hrs by microdilution method; type: functional
[12] = tested on: Escherichia coli; assay: Antibacterial activity against Escherichia coli using 1 x 10^4 CFU/ml inoculum after 24 hrs by microdilution method; type: functional
[13] = tested on: Aspergillus flavus; assay: Antifungal activity against Aspergillus flavus using 1 x 10^5 spore/100 uL after 72 hrs by microdilution method; type: functional
[14] = tested on: Aspergillus niger; assay: Antifungal activity against Aspergillus niger using 1 x 10^5 spore/100 uL after 72 hrs by microdilution method; type: functional
[15] = tested on: Salmonella typhi; assay: Antibacterial activity against Salmonella typhi using 1 x 10^4 CFU/ml inoculum after 24 hrs by microdilution method; type: functional, Salmonella enterica subsp. enterica serovar Typhi
[16] = tested on: Curvularia australiensis; assay: Antifungal activity against Drechslera australiensis using 1 x 10^5 spore/100 uL assessed as 99.5% fungal killing of original inoculum after 72 hrs by microdilution method; type: functional
[17] = tested on: Trichoderma viride; assay: Antifungal activity against Trichoderma viride using 1 x 10^5 spore/100 uL after 72 hrs by microdilution method; type: functional
[18] = tested on: Bacillus cereus; assay: Antibacterial activity against Bacillus cereus using 1 x 10^4 CFU/ml inoculum after 24 hrs by microdilution method; type: functional
[19] = tested on: Pseudomonas aeruginosa; assay: Antibacterial activity against Pseudomonas aeruginosa using 1 x 10^4 CFU/ml inoculum after 24 hrs by microdilution method; type: functional

SMILES	MFC [1] [×10⁻² umol]	MIC [2] [×10⁻² umol]	MIC [3] [×10⁻² umol]	MIC [4] [×10⁻² umol]	MFC [5] [×10⁻² µmol]	MFC [6] [×10⁻² umol]	MIC [7] [×10⁻² µmol]	MFC [8] [×10⁻² umol]	MFC [9] [×10⁻² umol]	MIC [10] [×10⁻² umol]	MIC [11] [×10⁻² umol]	MIC [12] [×10⁻² umol]	MIC [13] [×10⁻² umol]	MIC [14] [×10⁻² umol]	MIC [15] [×10⁻² umol]	MFC [16] [×10⁻² umol]	MIC [17] [×10⁻² umol]	MIC [18] [×10⁻² umol]	MIC [19] [×10⁻² umol]
C/C(=N\NC(=O)C1=C(O)c2ccccc2S(=O)(=O)N1C)c1ccc(O)cc1	>200	>100	4.8	5	> 200	>200	> 100	>200	>200	18.9	>100	21	>100	>100	25.1	>200	>100	4.6	22.1
C/C(=N\NC(=O)C1=C(O)c2ccccc2S(=O)(=O)N1C)c1ccc(I)cc1	159.8	74	9.3	9.2	123	198.4	70.1	139.2	190.7	28	81.9	29.3	89.8	91.4	33.2	150.6	71.1	9	30.5
COc1ccc(/C(C)=N/NC(=O)C2=C(O)c3ccccc3S(=O)(=O)N2)cc1	153.6	81.1	7.5	7.8	160	179.5	79.9	158.8	169.3	26.7	77.7	27.8	86.2	87.3	32.7	159.6	80.5	7.8	29.3
C/C(=N\NC(=O)C1=C(O)c2ccccc2S(=O)(=O)N1)c1ccc(I)cc1	159.2	74	9.5	9.4	134	166.1	70.3	139.7	179.8	28.2	82	29.5	89.9	91.5	33.4	145.8	71.3	9.1	30.9
C/C(=N\NC(=O)C1=C(O)c2ccccc2S(=O)(=O)N1)c1cccc(O)c1	>200	>100	4.6	4.4	> 200	>200	> 100	>200	>200	18.4	>100	19.7	>100	>100	23.5	>200	>100	4.5	21.2
COc1ccc(/C(C)=N/NC(=O)C2=C(O)c3ccccc3S(=O)(=O)N2C)cc1	149.5	80	7.6	7.8	158	180.7	78.9	158.4	170	26.3	77.6	27.9	86.1	87.2	32.4	159.9	79.2	7.9	29.2
C/C(=N\NC(=O)C1=C(O)c2ccccc2S(=O)(=O)N1)c1ccc(N)cc1	150.1	70	6	6.1	138	177.5	70.3	142.8	175.9	20.5	74	22.9	82.9	83.8	27.7	129.5	71.3	6.2	24.5
C/C(=N\NC(=O)C1=C(O)c2ccccc2S(=O)(=O)N1)c1ccccc1O	>200	>100	4.4	4.1	> 200	>200	> 100	>200	>200	17.8	>100	19.9	>100	>100	22.7	>200	>100	4.2	20.6
C/C(=N\NC(=O)C1=C(O)c2ccccc2S(=O)(=O)N1C)c1ccc(N)cc1	151.6	69.8	6.2	6.3	136	167	68	142	166.3	20.4	73.6	22.4	82.9	83.7	27.5	133.7	71.1	6.2	24.3
C/C(=N\NC(=O)C1=C(O)c2ccccc2S(=O)(=O)N1C)c1cccc(O)c1	>200	>100	4.5	4.3	> 200	>200	> 100	>200	>200	18.2	>100	19.3	>100	>100	23.1	>200	>100	4.2	21
C/C(=N\NC(=O)C1=C(O)c2ccccc2S(=O)(=O)N1C)c1ccccc1Cl	144.6	63.6	11	12	119	167.9	61.1	133.1	170.2	30.7	76.1	31.7	87.1	88.6	–	126.5	66.5	10.8	32.6
